Assay results: ChEMBL document CHEMBL1130078, “Discovery of an orally active series of isoxazoline glycoprotein IIb/IIIa antagonists” (J Med Chem, 1997)

What was measured:
[1] = molecular target: T1, Integrin alpha-IIb/beta-3 (Homo sapiens, UniProt P05106+P08514); experiment: In vitro inhibition of ADP-induced platelet aggregation in human platelet rich plasma (hPRP); assay type: functional, cell-free
Rhesus monkey [2] = experiment: Inhibition of ex vivo aggregation in 2 hr after oral dose of 0.3 mg/kg to rhesus monkey; assay type: functional, Cercopithecidae; conditions: Macaca mulatta
Procedure, shortened: (§1)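 Rhesus monkeys of either sex, 8–15 years, 6–10 kg, at least two animals/sex per dose, n = 8. Oral gavage by feeding tube of a solution in 0.9% saline (0.5 mL/kg), then water flush. Blood was drawn at various time points from the femoral or saphenous vein into citrate for ex vivo ADP (100 μM)-induced aggregation.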

Canis familiaris [3] = experiment: Inhibition of platelet aggregation for 12 hr after oral dose of 0.3-0.4 mg/kg to dog; assay type: functional, Canis lupus familiaris
Procedure, shortened: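 Dogs dosed orally at 0.1–0.4 mg/kg; ex vivo ADP (100 μM)-induced platelet aggregation followed over time up to 12 h, n = 4.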

Rhesus monkey [4] = experiment: Inhibition of ex vivo aggregation over 12 hr after oral dose of 0.3 mg/kg to rhesus monkey; assay type: functional, Cercopithecidae; conditions: Macaca mulatta; procedure, shortened: as §1
[5] = molecular target: T1, Integrin alpha-IIb/beta-3
Canis familiaris [6] = experiment: Inhibition of ex vivo platelet aggregation after intravenous administration of bolus dose of 0.025 mg/kg to dog; assay type: functional; conditions: Canis lupus familiaris
Procedure, shortened: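 Dogs given an iv bolus. Ex vivo ADP (100 μM)-induced platelet aggregation measured in samples taken over 5 h.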

[7] = molecular target: T1, Integrin alpha-IIb/beta-3; remark: listed apart in the source

T1 sequence (P05106 27-788 limits assumed): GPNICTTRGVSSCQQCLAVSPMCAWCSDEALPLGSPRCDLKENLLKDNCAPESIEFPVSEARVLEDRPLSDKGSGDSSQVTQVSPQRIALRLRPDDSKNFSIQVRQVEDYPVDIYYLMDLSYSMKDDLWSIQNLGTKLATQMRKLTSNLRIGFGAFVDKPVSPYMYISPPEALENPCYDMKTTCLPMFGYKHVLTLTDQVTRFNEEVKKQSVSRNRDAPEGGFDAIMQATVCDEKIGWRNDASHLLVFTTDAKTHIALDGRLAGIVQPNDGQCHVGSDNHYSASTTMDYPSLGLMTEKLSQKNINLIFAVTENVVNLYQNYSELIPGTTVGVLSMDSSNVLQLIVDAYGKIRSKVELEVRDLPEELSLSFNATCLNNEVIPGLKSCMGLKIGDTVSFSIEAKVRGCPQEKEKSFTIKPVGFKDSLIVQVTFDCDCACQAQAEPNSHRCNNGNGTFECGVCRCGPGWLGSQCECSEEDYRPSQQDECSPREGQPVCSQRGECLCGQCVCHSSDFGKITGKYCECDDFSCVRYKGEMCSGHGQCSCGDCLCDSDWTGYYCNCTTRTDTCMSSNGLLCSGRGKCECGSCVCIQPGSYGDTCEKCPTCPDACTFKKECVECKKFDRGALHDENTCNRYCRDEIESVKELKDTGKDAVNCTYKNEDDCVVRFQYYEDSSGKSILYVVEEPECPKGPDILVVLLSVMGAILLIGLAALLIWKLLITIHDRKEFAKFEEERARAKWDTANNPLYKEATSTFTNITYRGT
T1 sequence (P08514 32-887 limits assumed): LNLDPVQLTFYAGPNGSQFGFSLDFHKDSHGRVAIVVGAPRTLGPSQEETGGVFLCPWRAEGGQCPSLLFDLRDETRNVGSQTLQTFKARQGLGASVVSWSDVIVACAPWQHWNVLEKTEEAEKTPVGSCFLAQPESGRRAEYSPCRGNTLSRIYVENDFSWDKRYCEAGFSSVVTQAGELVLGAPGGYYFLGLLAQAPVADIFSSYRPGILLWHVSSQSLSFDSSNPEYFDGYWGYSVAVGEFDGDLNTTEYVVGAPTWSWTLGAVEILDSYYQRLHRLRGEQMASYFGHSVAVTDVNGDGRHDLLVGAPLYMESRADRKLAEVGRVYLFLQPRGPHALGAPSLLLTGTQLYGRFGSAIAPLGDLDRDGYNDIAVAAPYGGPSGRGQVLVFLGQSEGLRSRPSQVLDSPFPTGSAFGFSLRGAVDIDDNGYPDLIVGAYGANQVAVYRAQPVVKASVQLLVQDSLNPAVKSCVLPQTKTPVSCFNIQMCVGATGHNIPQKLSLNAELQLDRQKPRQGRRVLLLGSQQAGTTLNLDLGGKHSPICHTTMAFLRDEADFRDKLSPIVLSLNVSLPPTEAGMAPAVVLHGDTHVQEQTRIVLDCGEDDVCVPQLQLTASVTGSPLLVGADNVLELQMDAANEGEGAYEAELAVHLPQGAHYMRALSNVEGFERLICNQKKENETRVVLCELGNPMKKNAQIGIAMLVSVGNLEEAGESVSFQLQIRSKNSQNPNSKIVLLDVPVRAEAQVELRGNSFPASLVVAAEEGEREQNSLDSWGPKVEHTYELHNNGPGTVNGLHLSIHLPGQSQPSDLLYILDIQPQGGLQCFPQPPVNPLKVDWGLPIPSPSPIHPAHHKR
T1 sequence (P08514 891-1039 limits assumed): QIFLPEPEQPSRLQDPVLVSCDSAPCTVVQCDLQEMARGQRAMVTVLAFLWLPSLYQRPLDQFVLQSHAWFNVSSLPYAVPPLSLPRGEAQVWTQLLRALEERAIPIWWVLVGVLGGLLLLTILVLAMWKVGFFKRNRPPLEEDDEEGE

N=C(N)c1ccc(C2=NOC(CC(=O)NCCC(=O)O)C2)cc1 (configuration not stated)
IC50 [1]: 0.24 µM

CCCCOC(=O)N[C@@H](CNC(=O)CC1CC(c2ccc(C(=N)N)cc2)=NO1)C(=O)OC.Cl (some centres not stated)
inhibition in vivo at 0.3 mg/kg (Rhesus monkey [2]): 90%
Inhibition (Canis familiaris [3]): >60%
inhibition in vivo at 0.3 mg/kg (Rhesus monkey [4]): 60%

CCCCOC(=O)N[C@@H](CNC(=O)C[C@H]1CC(c2ccc(C(=N)N)cc2)=NO1)C(=O)O
IC50 [5]: 0.011 µM
inhibition in vivo at 0.025 mg/kg (Canis familiaris [6]): 90%
IC50 [7]: 0.00025 µM
